Results reported in ChEMBL document CHEMBL1147268, “New triterpene glycosides from the stems of Anomospermum grandifolium” (2003).
In brackets after ≈: the same amount, converted by molar mass. Activity calls are given as the source filed them. No cut-off for these calls is given here.

Tests used:
[1] = system: Enterococcus faecalis; assay: Antibacterial activity against Enterococcus faecalis ATCC 29212 at 120 ug/mL after 18 hrs by broth microdilution method; assay type: functional, organism-based
How it was run: (§1)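 Broth microdilution in Mueller Hinton broth in 96-well plates, run in duplicate following NCCLS guidance. Pure compounds were tested at dilution intervals up to a top concentration of 120 or 250 µg/mL. Plates were incubated 18 h at 37 °C and read from below with a reflective viewer. DMSO served as blank control and ampicillin as positive control.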

[2] = system: Staphylococcus aureus; assay: Antibacterial activity against Staphylococcus aureus ATCC 25923 at 120 ug/mL after 18 hrs by broth microdilution method; assay type: functional, organism-based; how it was run: as §1
[3] = system: Escherichia coli; assay: Antibacterial activity against Escherichia coli ATCC 25922 at 120 ug/mL after 18 hrs by broth microdilution method; assay type: functional, organism-based; how it was run: as §1
[4] = system: Pseudomonas aeruginosa; assay: Antibacterial activity against Pseudomonas aeruginosa ATCC 27853 at 120 ug/mL after 18 hrs by broth microdilution method; assay type: functional, organism-based; how it was run: as §1
[5] = system: Candida albicans; assay: Antifungal activity against Candida albicans ATCC 3153 after 18 hrs by broth microdilution method; assay type: functional; settings: ATCC 3153, 18 h
How it was run: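 Candida albicans ATCC 3153 was tested by broth microdilution in Sabouraud broth in 96-well plates, in duplicate, per NCCLS. Pure compounds were tested at varied dilution intervals. Plates were incubated 18 h at 37 °C and read from below with a reflective viewer. MIC was taken from the growth end point. DMSO served as blank control and ketoconazole as positive control.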

[6] = system: Enterococcus faecalis; assay: Antibacterial activity against Enterococcus faecalis ATCC 29212 at 250 ug/mL after 18 hrs by broth microdilution method; assay type: functional, organism-based; how it was run: as §1
[7] = system: Staphylococcus aureus; assay: Antibacterial activity against Staphylococcus aureus ATCC 25923 at 250 ug/mL after 18 hrs by broth microdilution method; assay type: functional, organism-based; how it was run: as §1
[8] = system: Escherichia coli; assay: Antibacterial activity against Escherichia coli ATCC 25922 at 250 ug/mL after 18 hrs by broth microdilution method; assay type: functional, organism-based; how it was run: as §1
[9] = system: Pseudomonas aeruginosa; assay: Antibacterial activity against Pseudomonas aeruginosa ATCC 27853 at 250 ug/mL after 18 hrs by broth microdilution method; assay type: functional, organism-based; how it was run: as §1

SMILES	Activity [1]	Activity [2]	Activity [3]	Activity [4]	MIC [5] [µg/mL]	Activity [6]	Activity [7]	Activity [8]	Activity [9]
CC(C)=C[C@H]1C[C@](C)(O)[C@@H]2[C@H]3CC[C@@H]4[C@@]5(C)CC[C@H](O[C@@H]6OC[C@H](O)[C@H](O[C@@H]7O[C@H](CO)[C@@H](O)[C@H](O)[C@H]7O)[C@H]6O[C@@H]6O[C@@H](CO)[C@H](O)[C@H]6O)C(C)(C)[C@@H]5CC[C@@]4(C)[C@@]34CO[C@@]2(C4)O1	inactive	inactive	inactive	inactive					
CC(=O)N1CCN(c2ccc(OCC3COC(Cn4ccnc4)(c4ccc(Cl)cc4Cl)O3)cc2)CC1 (stereo not given) [KETOCONAZOLE]					0.1 (≈ 0.188 µM)				
CC(C)=C[C@H]1C[C@](C)(O)[C@@H]2[C@H]3CC[C@@H]4[C@@]5(C)CC[C@H](O[C@@H]6OC[C@H](O)[C@H](O[C@@H]7O[C@H](CO[C@@H]8O[C@H](CO)[C@@H](O)[C@H](O)[C@H]8O)[C@@H](O)[C@H](O)[C@H]7O)[C@H]6O[C@@H]6O[C@@H](CO)[C@H](O)[C@H]6O)C(C)(C)[C@@H]5CC[C@@]4(C)[C@@]34CO[C@@]2(C4)O1					250 (≈ 236 µM)	inactive	inactive	inactive	inactive
